Laboratory results as given in paper PMC7211327 (International Journal of Nanomedicine, 2020).
Values after ≈ are worked out from the molar mass of the structure shown.

Tests used:
Assay type in all cases: cell-based
[1] = test system: Bacillus subtilis (ATCC 6633); experiment: Paper disk diffusion MIC; details: ATCC6633, 24 h, read-out: Minimal Inhibitory Concentration (MIC)
Summary of the method: (§1)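 Paper disk diffusion MIC. Paper disks (12.7 mm) were loaded with test compound at different concentrations, dried and placed on nutrient agar inoculated with the test organism. Growth inhibition was examined after 24 hrs at 37°C. Each test was done three times, and values are the mean ± standard error.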

[2] = test system: Escherichia coli (ATCC 25922); experiment: Agar plate diffusion, inhibition zone; details: ATCC25922, 24 h, read-out: Mean Diameter of Inhibition Zone (IZ)
[3] = test system: Staphylococcus aureus (ATCC 29213); experiment: Agar plate diffusion, inhibition zone; details: ATCC29213, 24 h, read-out: Mean Diameter of Inhibition Zone (IZ)
[4] = test system: Pseudomonas aeruginosa (ATCC 27853); experiment: Agar plate diffusion, inhibition zone; details: ATCC27853, 24 h, read-out: Mean Diameter of Inhibition Zone (IZ)
[5] = test system: Escherichia coli (ATCC 25922); experiment: Paper disk diffusion MIC; details: ATCC25922, 24 h, read-out: Minimal Inhibitory Concentration (MIC)
Summary of the method: as §1

[6] = test system: Pseudomonas aeruginosa (ATCC 27853); experiment: Paper disk diffusion MIC; details: ATCC27853, 24 h, read-out: Minimal Inhibitory Concentration (MIC)
Summary of the method: as §1

[7] = test system: Bacillus subtilis (ATCC 6633); experiment: Agar plate diffusion, inhibition zone; details: ATCC6633, 24 h, read-out: Mean Diameter of Inhibition Zone (IZ)
[8] = test system: MRSA; experiment: Agar plate diffusion, inhibition zone; details: Staphylococcus aureus, 24 h, read-out: Mean Diameter of Inhibition Zone (IZ)
[9] = test system: Staphylococcus aureus (ATCC 29213); experiment: Paper disk diffusion MIC; details: ATCC29213, 24 h, read-out: Minimal Inhibitory Concentration (MIC)
Summary of the method: as §1

[10] = test system: MRSA; experiment: Paper disk diffusion MIC; details: Staphylococcus aureus, 24 h, read-out: Minimal Inhibitory Concentration (MIC)
Summary of the method: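 Bacteria were grown on nutrient agar. Dried 12.7 mm paper disks loaded with a range of test compound concentrations were placed on inoculated agar plates. Growth inhibition was scored after 24 h at 37°C, and each test was replicated three times.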

| MIC [1] | MIC [5] | MIC [6] | MIC [9] | MIC [10] | Structure (SMILES) | zone of inhibition at 500 µg/mL [2] | zone of inhibition at 500 µg/mL [3] | zone of inhibition at 500 µg/mL [4] | zone of inhibition at 500 µg/mL [7] | zone of inhibition at 500 µg/mL [8] |
| --- | --- | --- | --- | --- | --- | --- | --- | --- | --- | --- |
| 2.5 µg/mL (≈ 5.36 µM) | 10 µg/mL (≈ 21.4 µM) | 20 µg/mL (≈ 42.9 µM) | 1.56 µg/mL (≈ 3.34 µM) | 10 µg/mL (≈ 21.4 µM) | NS(=O)(=O)c1ccc(-n2c(SCC(=O)Nc3ccccc3)nc3ccccc3c2=O)cc1 [Compound 5, 2-((4-Oxo-3-(4-sulfamoylphenyl)-3,4-dihydroquinazolin-2-yl)thio)-N-phenylacetamide] | 14 ± 0.23 mm | 22 ± 0.31 mm | 15 ± 0.21 mm | 25 ± 0.07 mm | 20 ± 0.18 mm |
| 0.8 µg/mL (≈ 2.41 µM) | 1.57 µg/mL (≈ 4.74 µM) | 3.13 µg/mL (≈ 9.45 µM) | 0.78 µg/mL (≈ 2.35 µM) | 1.25 µg/mL (≈ 3.77 µM) | O=C(O)c1cn(C2CC2)c2cc(N3CCNCC3)c(F)cc2c1=O [Ciprofloxacin, reference compound] | 27 ± 0.98 mm | 27 ± 0.23 mm | 24 ± 0.47 mm | 29 ± 0.15 mm | 22 ± 0.5 mm |
| 31.2 µg/mL (≈ 70.3 µM) | 15.6 µg/mL (≈ 35.2 µM) | 62.5 µg/mL (≈ 141 µM) | 62.5 µg/mL (≈ 141 µM) |  | CN(C)[C@@H]1C(O)=C(C(N)=O)C(=O)[C@@]2(O)C(O)=C3C(=O)c4c(O)cccc4[C@@](C)(O)[C@H]3C[C@@H]12 [Tetracycline, reference compound] | 23 ± 0.31 mm | 25 ± 0.04 mm | 20 ± 0.1 mm | 25 ± 0.01 mm |  |
| 6.31 µg/mL (≈ 13.1 µM) |  |  | 12.5 µg/mL (≈ 26 µM) | 20 µg/mL (≈ 41.6 µM) | Cc1ccc(NC(=O)CSc2nc3ccccc3c(=O)n2-c2ccc(S(N)(=O)=O)cc2)cc1 [Compound 8, 2-((4-Oxo-3-(4-sulfamoylphenyl)-3,4-dihydroquinazolin-2-yl)thio)-N-4-tolylacetamide] |  | 23 ± 0.09 mm |  | 26 ± 0.16 mm | 19 ± 0.01 mm |
| 15.6 µg/mL (≈ 32.5 µM) | 5 µg/mL (≈ 10.4 µM) | 7.5 µg/mL (≈ 15.6 µM) | 31.2 µg/mL (≈ 65 µM) |  | Cc1ccccc1NC(=O)CSc1nc2ccccc2c(=O)n1-c1ccc(S(N)(=O)=O)cc1 [Compound 6, 2-((4-Oxo-3-(4-sulfamoylphenyl)-3,4-dihydroquinazolin-2-yl)thio)-N-2-tolylacetamide] | 15 ± 0.31 mm | 14 ± 0.03 mm | 17 ± 0.13 mm | 16 ± 0.1 mm |  |
| 1.25 µg/mL (≈ 2.6 µM) | 20 µg/mL (≈ 41.6 µM) | 15.6 µg/mL (≈ 32.5 µM) | 2.5 µg/mL (≈ 5.2 µM) | 7.81 µg/mL (≈ 16.3 µM) | Cc1cccc(NC(=O)CSc2nc3ccccc3c(=O)n2-c2ccc(S(N)(=O)=O)cc2)c1 [Compound 7, 2-((4-Oxo-3-(4-sulfamoylphenyl)-3,4-dihydroquinazolin-2-yl)thio)-N-3-tolylacetamide] | 12 ± 0.15 mm | 15 ± 0.07 mm | 14 ± 0.03 mm | 20 ± 0.21 mm | 10 ± 0.02 mm |
| 1.95 µg/mL (≈ 1.35 µM) | 1.38 µg/mL (≈ 0.952 µM) | 2.5 µg/mL (≈ 1.73 µM) | 1.57 µg/mL (≈ 1.08 µM) | 3.9 µg/mL (≈ 2.69 µM) | CN[C@H](CC(C)C)C(=O)N[C@H]1C(=O)N[C@@H](CC(N)=O)C(=O)N[C@H]2C(=O)N[C@H]3C(=O)N[C@H](C(=O)N[C@H](C(=O)O)c4cc(O)cc(O)c4-c4cc3ccc4O)[C@H](O)c3ccc(c(Cl)c3)Oc3cc2cc(c3O[C@@H]2O[C@H](CO)[C@@H](O)[C@H](O)[C@H]2O[C@H]2C[C@](C)(N)[C@H](O)[C@H](C)O2)Oc2ccc(cc2Cl)[C@H]1O [Vancomycin, reference compound] | 24 ± 0.2 mm | 17 ± 0.11 mm | 22 ± 0.85 mm | 21 ± 0.4 mm | 14 ± 0.65 mm |
